Reference: ChEMBL document CHEMBL5032510, “Identification of Novel Fused Heteroaromatics-Based MALT1 Inhibitors by High-Throughput Screening to Treat B Cell Lymphoma” (J Med Chem, 2021)
The source made the active and inactive calls. The rule behind the calls is not given here.

Experiments:
[1] = molecular target: T1, Mucosa-associated lymphoid tissue lymphoma translocation protein 1 (Homo sapiens, UniProt Q9UDY8); experiment: Inhibition of MALT1 (340 to 789 residues) (unknown origin) using Ac-LRSR-AMC as substrate by fluorescence based analysis
T1 sequence (Q9UDY8 whole entry): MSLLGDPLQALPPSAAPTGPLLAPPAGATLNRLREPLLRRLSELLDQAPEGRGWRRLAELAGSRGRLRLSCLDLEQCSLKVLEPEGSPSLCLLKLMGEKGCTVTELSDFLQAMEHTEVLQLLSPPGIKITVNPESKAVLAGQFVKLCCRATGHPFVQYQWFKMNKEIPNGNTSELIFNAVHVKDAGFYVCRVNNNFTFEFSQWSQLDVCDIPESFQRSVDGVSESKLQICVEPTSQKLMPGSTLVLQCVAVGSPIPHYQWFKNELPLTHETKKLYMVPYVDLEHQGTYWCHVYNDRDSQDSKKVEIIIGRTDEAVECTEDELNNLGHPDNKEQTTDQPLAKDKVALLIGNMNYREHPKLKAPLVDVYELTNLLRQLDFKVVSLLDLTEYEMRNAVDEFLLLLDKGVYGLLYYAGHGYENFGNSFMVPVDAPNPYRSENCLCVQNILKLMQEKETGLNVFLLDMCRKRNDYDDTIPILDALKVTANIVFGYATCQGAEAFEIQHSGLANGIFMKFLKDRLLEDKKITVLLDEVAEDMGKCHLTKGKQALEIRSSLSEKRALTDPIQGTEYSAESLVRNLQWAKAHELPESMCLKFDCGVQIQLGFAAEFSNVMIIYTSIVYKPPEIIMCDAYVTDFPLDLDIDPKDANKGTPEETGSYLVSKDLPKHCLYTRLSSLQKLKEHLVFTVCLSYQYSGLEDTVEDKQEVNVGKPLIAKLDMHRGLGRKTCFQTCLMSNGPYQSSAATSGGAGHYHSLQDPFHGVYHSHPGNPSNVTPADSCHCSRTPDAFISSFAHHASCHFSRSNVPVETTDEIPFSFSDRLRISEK
Procedure, shortened: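 N-terminal His-tagged LZ-MALT1 expressed in E. coli, purified by Ni-NTA then gel filtration. Fluorescence read at 360/465 nm. IC₅₀ came from concentration–response curves; mean of three independent experiments.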

[2] = test system: TMD8; experiment: Antiproliferative activity against human TMD8 cells assessed as inhibition of cell growth incubated for 72 hrs by Celltiter-Glo luminescent assay; assay type: functional
Procedure, shortened: (§1)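 Exponentially growing cells were seeded at 1 × 10⁴ per 100 μL. HBL-1 and TMD8 were kept in RPMI with 10% FBS, 2 mM glutamine and 10 mM HEPES; OCI-LY1 in Iscove's medium with 20% FBS; all at 37 °C and 5% CO2. Cells were exposed to DMSO or 2-fold serial dilutions from 100 μM for 72 h, in triplicate on one plate. CellTiter-Glo luminescence was read after 1 h. Growth inhibition was calculated against control, accounting for initial cell number, and GI50 was fitted.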

[3] = test system: OCI-Ly1; experiment: Antiproliferative activity against human OCI-Ly1 cells assessed as inhibition of cell growth incubated for 72 hrs by Celltiter-Glo luminescent assay; assay type: functional; procedure, shortened: as §1
[4] = molecular target: T1, Mucosa-associated lymphoid tissue lymphoma translocation protein 1; experiment: Inhibition of N-terminal his-tagged GCN4 leucine zipper fused human MALT1 […] expressed in Escherichia coli using Ac-LVSR-AMC as substrate by HTS assay
[5] = Antiproliferative activity against human HBL1 cells assessed as inhibition of cell growth incubated for 72 hrs by Celltiter-Glo luminescent assay; assay type: functional; procedure, shortened: as §1
[6] = molecular target: T1, Mucosa-associated lymphoid tissue lymphoma translocation protein 1; experiment: Inhibition of full length recombinant wild type MALT1 (unknown origin) using Ac-LVSR-AMC as substrate by HTS assay
[7] = molecular target: T1, Mucosa-associated lymphoid tissue lymphoma translocation protein 1; experiment: Inhibition of MALT1 (329-824 residues) (unknown origin) using PT14 as substrate incubated for 60 mins by fluorescence based assay

Row | IC50 [1] | GI50 [3] | IC50 [4] | IC50 [6] | IC50 [7] | Compound | GI50 [2] | GI50 [5] | Activity [3]
1 | 0.01 µM |  |  |  |  | CC(C)[C@H](NC(=O)c1ccc(Br)cc1)C(=O)N1CCC[C@H]1C(=O)N[C@@H](CCCNC(=N)N)C(=O)CF |  |  | 
2 |  | 13.4 µM | 4.1 µM |  |  | CSc1ccc2c(c1)N(CCC1CCCCN1C)c1ccccc1S2 (configuration not stated) [THIORIDAZINE] | 5.9 µM | 6.6 µM | 
3 |  | 23 µM | 3.4 µM |  |  | Cc1ccc2c(c1)c(=O)[nH]c1c(C(=O)Nc3cc(Cl)ccc3C)sc(=S)n12 | 8 µM | 14 µM | 
4 |  |  |  | 5.84 µM |  | COCCOc1nc(-c2ccc(Cl)c(Cl)c2)n(-c2ccc(NC(=O)CCl)cc2)n1 |  |  | 
5 |  |  |  |  | 0.005 µM | CO[C@@H](C)c1c(NC(=O)Nc2cnc(C(=O)N3CCCC3)c(Cl)c2)cnc2cc(Cl)nn12 |  |  | 
6 |  | 11.2 µM | 16.6 µM |  |  | Cc1ccc(NC(=O)Nc2ccc3nc(N4CCN(C)CC4)cc(C)c3c2)cc1Cl | 5.56 µM | 5.56 µM | 
7 |  | 34 µM | 6.4 µM |  |  | COC(=O)c1ccc2c(=O)[nH]c3c(C(=O)Nc4ccc(-c5ccccc5)cc4)sc(=S)n3c2c1 | 23 µM | 16 µM | 
8 |  | 26 µM | 6.4 µM |  |  | Cc1ccc(NC(=O)c2sc(=S)n3c2[nH]c(=O)c2cc(Br)ccc23)c(C)c1 | 10 µM | 17 µM | 
9 |  |  | 4.1 µM |  |  | O=C(NCc1cccs1)c1sc(=S)n2c1[nH]c(=O)c1cc(Br)ccc12 | 22 µM | 13 µM | inactive
10 |  | 25.6 µM | 4.7 µM |  |  | CCOc1ccc(OCC)c(NC(=O)c2sc(=S)n3c2[nH]c(=O)c2ccc(Cl)cc23)c1 | 12.1 µM | 12.1 µM | 
11 |  | 15 µM | 14.5 µM |  |  | COC(=O)c1ccc2c(=O)[nH]c3c(C(=O)Nc4ccccc4C)sc(=S)n3c2c1 | 15 µM | 13.1 µM | 
12 |  | 12.1 µM | 3.8 µM |  |  | COc1ccc(OC)c(NC(=O)c2sc(=S)n(-c3cccc(F)c3)c2NC(=O)CCl)c1 | 1.5 µM | 1.6 µM | 
13 |  |  | 5.3 µM |  |  | O=C(NCc1ccccc1Cl)c1sc(=S)n2c1[nH]c(=O)c1cc(Cl)ccc12 | 33 µM | 25 µM | inactive
14 |  | 16.1 µM | 12.8 µM |  |  | COc1cccc(CNC(=O)c2sc(=S)n3c2[nH]c(=O)c2cc(Br)ccc23)c1 | 16.1 µM | 16.1 µM | 
